Measured values as given in ChEMBL document CHEMBL4732088, “Identification and optimization of piperlongumine analogues as potential antioxidant and anti-inflammatory agents via activation of Nrf2” (Eur J Med Chem, 2021).
Active and inactive are the calls of the source. The calls are words filed in the database; no cut-off is given here.

How the values were obtained:
PC-12 [1] = test: Neuroprotective activity against H2O2-induced cell damage in rat PC12 cells assessed as cell viability at 20 uM after 24 hrs by MTT assay (reference value: 46 +/- 4.12 %); format: functional; settings: read-out: Activity
PC-12 [2] = test: Neuroprotective activity against 6-OHDA-induced cell damage in rat PC12 cells assessed as cell viability at 20 uM after 24 hrs by MTT assay (reference value: 45.23 +/- 4.37 %); format: functional; settings: for viability at 20 µM: read-out: Activity
PC-12 [3] = test: Upregulation of Nrf2 expression in rat PC12 cells at 20 uM after 24 hrs by Western blot analysis; format: functional, cell-based
Outline: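 Rat PC12 cells exposed to compound for 24 h. Nrf2 protein detected by western blot. Mean ± SD, n = 3.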

PC-12 [4] = test: Neuroprotective activity against H2O2-induced cell damage in rat PC12 cells at 20 uM after 24 hrs by MTT assay; format: functional, cell-based
PC-12 [5] = test: Neuroprotective activity against 6-OHDA-induced cell damage in rat PC12 cells at 20 uM after 24 hrs by MTT assay; format: functional, cell-based
PC-12 [6] = test: Cytotoxicity against rat PC12 cells at 50 uM by MTT assay; format: cell-based; settings: pc-12, 50 µM
Outline: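 Rat PC12 cells exposed to compounds at 50 μM; viability by MTT assay.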

Row | Compound | viability at 20 µM (PC-12 [1]) [%] | viability at 20 µM (PC-12 [2]) [%] | further results
1 | CCCC(=O)N1CCN(C(=O)/C=C/c2ccc(F)cc2)C1=O | 70.2 | 69.3 | 
2 | O=C(/C=C/c1ccc(C(F)(F)F)cc1)N1CCNC1=O | 67.7 | 65.3 | 
3 | CC(C)(C)C(=O)N1CCN(C(=O)/C=C/c2ccc(C(F)(F)F)cc2)C1=O | 72.5 | 71.1 | 
4 | O=C(/C=C/c1ccc(F)cc1)N1CCNC1=O | 68.6 | 69.1 | Activity (PC-12 [3]): Active
5 | CC(C)(C)C(=O)N1CCN(C(=O)/C=C/c2ccc(Cl)cc2)C1=O | 72 | 71.1 | 
6 | O=C(/C=C/c1ccccc1)N1CCCCC1=O |  |  | Activity (PC-12 [2]): Active; Activity (PC-12 [4]): Active; Activity (PC-12 [5]): Active
7 | CC(C)(C)C(=O)N1CCN(C(=O)/C=C/c2c(F)cccc2Cl)C1=O |  | 71.1 | 
8 | CC(=O)N/C(=C\c1ccccc1)C(=O)N1CCN(C(=O)C(C)(C)C)C1=O | 72.7 | 71.2 | 
9 | CC(C)(C)C(=O)N1CCN(C(=O)/C=C/c2ccccc2)C1=O | 61.5 | 60.1 | 
10 | CC(C)(C)C(=O)N1CCN(C(=O)/C=C/c2ccccc2Cl)C1=O | 70 | 69 | 
11 | CCN(C)C(=O)N1CCN(C(=O)CCc2ccc(F)cc2)C1=O | 59.5 | 62.5 | 
12 | N#Cc1ccc(C(=O)N2CCN(C(=O)/C=C/c3ccc(F)cc3)C2=O)cc1 | 55.1 | 52.3 | Activity (PC-12 [6]): Toxic
13 | C=C(C)C(=O)N1CCN(C(=O)/C=C/c2ccc(F)cc2)C1=O | 38 | 30.2 | Activity (PC-12 [6]): Toxic
14 | C=CC(=O)N1CCN(C(=O)/C=C/c2ccc(F)cc2)C1=O | 44 | 43.8 | Activity (PC-12 [6]): Toxic
15 | O=C(/C=C/c1ccc(F)cc1)N1CCN(C(=O)N2CCCCC2)C1=O | 72.8 | 72.1 | 
16 | COc1cc(/C=C/C(=O)N2CCC=CC2=O)cc(OC)c1OC [PIPLARTINE] |  |  | Activity (PC-12 [6]): Toxic
17 | CC(C)(C)C(=O)N1CCN(C(=O)/C=C/c2ccncc2)C1=O | 71.1 | 69.6 | 
18 | CC(=O)N1CCN(C(=O)/C=C/c2ccc(F)cc2)C1=O | 70.4 | 72.3 | 
19 | O=C(/C=C/c1ccc(F)cc1)N1CCN(C(=O)c2cccs2)C1=O | 62.2 | 60.8 | 

Row | Compound | viability at 20 µM (PC-12 [1]) [%] | viability at 20 µM (PC-12 [2]) [%] | further results
20 | CC(C)(C)C(=O)N1CCN(C(=O)/C=C/c2cccc3ccccc23)C1=O | 72.3 | 71.8 | 
21 | CC(C)(C)C(=O)N1CCN(C(=O)/C=C/c2ccco2)C1=O | 69.7 | 68.3 | 
22 | O=C(/C=C/c1ccccc1)N1CCNC1=O |  |  | Activity (PC-12 [2]): Active; Activity (PC-12 [4]): Active; Activity (PC-12 [5]): Active
23 | O=C(/C=C/c1ccccc1)N1CCCNC1=O |  |  | Activity (PC-12 [2]): Active; Activity (PC-12 [4]): Active; Activity (PC-12 [5]): Active
24 | CC(C)(C)C(=O)N1CCN(C(=O)/C=C/c2ccc(F)cc2)C1=O | 73.6 | 72.2 | 
25 | CC(C)(C)C(=O)N1CCN(C(=O)/C=C/c2ccc(C#N)cc2)C1=O | 71.4 | 71.1 | 
26 | CC(C)(C)C(=O)N1CCN(C(=O)/C=C/c2cccs2)C1=O | 69.2 | 68.2 | 
27 | CC(C)(C)C(=O)N1CCN(C(=O)/C=C/c2cccc(F)c2)C1=O | 71 | 69.3 | 
28 | O=C(/C=C/c1ccco1)N1CCNC1=O | 64.1 | 60 | 
29 | O=C(/C=C/c1ccc(F)cc1)N1CCN(C(=O)CCCl)C1=O | 43.2 | 37.1 | Activity (PC-12 [6]): Toxic
30 | CN(C)C(=O)N1CCN(C(=O)/C=C/c2ccc(F)cc2)C1=O | 73.8 | 71.3 | 
31 | O=C(CCc1ccc(F)cc1)N1CCNC1=O | 53.6 | 56.3 | 
32 | CC(C)(C)C(=O)N1CCN(C(=O)/C=C/c2ccc3c(c2)OCO3)C1=O | 63.3 | 62.3 | 
33 | CCC(=O)N1CCN(C(=O)/C=C/c2ccc(F)cc2)C1=O | 71.6 | 70.2 | 
34 | CC(C)(C)C(=O)N1CCN(C(=O)/C=C/c2ccccc2F)C1=O | 72.4 | 72.3 | 
35 | O=C(/C=C/c1cccs1)N1CCNC1=O | 65.2 | 64.2 | 
36 | O=C(/C=C/c1ccc(F)cc1)N1CCN(C(=O)c2ccccc2)C1=O | 63.3 | 60.3 | 
37 | CC(C)(C)C(=O)N1CCN(C(=O)/C=C/c2cccc(Cl)c2)C1=O | 69.2 | 68.3 | 
